ChEMBL document CHEMBL3244271, “Synthetic sulfur-containing amino acids. Inhibition of transport systems in S37 ascites tumor cells” (J Med Chem, 1978)

Columns and labels:
Format in all cases: cell-based
S37 [1] = assay: Inhibition of L-type amino acid transporter-mediated [3H]-L-histidine uptake in mouse S37 cells assessed as residual activity after 2 mins by liquid scintillation counting analysis relative to control
Summary of the method: (§1)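 Mouse-passaged S37 ascites cells were collected 6-8 days post-transplant, washed three times and resuspended in modified Krebs-Ringer phosphate buffer. L-system uptake used [3H]-L-histidine at 0.1 mM for 2 min at 20 °C. Incubation ended on pouring into chilled buffer, followed by three centrifugations to remove entrained label. Pellet wet weight was recorded, the EtOH lysate was scintillation-counted, and results are % of control, averaging duplicate runs on triplicate samples.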

S37 [2] = assay: Inhibition of A-type amino acid transporter-mediated [3H]-L-histidine uptake in mouse S37 cells assessed as residual activity after 2 mins by liquid scintillation counting analysis relative to control
Summary of the method: (§2)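 S37 ascites tumor cells were harvested 6-8 days after transplanting about 0.3 mL of a 1:10 packed-cell suspension. Cells were washed three times in modified Krebs-Ringer phosphate buffer, resuspended, and incubated with [3H]-L-histidine at 10 mM (A system) for 2 min at 20 °C. Uptake was stopped in chilled buffer, and cells were spun, rinsed and weighed wet. Pellets were lysed in 95% EtOH and counted by scintillation. Results are % of control, with duplicate runs on triplicate samples.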

S37 [3] = assay: Inhibition of L-type amino acid transporter-mediated [3H]-L-histidine uptake in mouse S37 cells assessed as residual activity at 5 mM after 2 mins by liquid scintillation counting analysis relative to control
S37 [4] = assay: Inhibition of A-type amino acid transporter-mediated [3H]-L-histidine uptake in mouse S37 cells assessed as residual activity at 5 mM after 2 mins by liquid scintillation counting analysis relative to control
S37 [5] = assay: Inhibition of L-type amino acid transporter-mediated [3H]-L-histidine uptake in mouse S37 cells assessed as residual activity at 10 mM after 2 mins by liquid scintillation counting analysis relative to control; summary of the method: as §1
S37 [6] = assay: Inhibition of A-type amino acid transporter-mediated [3H]-L-histidine uptake in mouse S37 cells assessed as residual activity at 10 mM after 2 mins by liquid scintillation counting analysis relative to control; summary of the method: as §2

SMILES	Activity (S37 [3]) [%]	Activity (S37 [4]) [%]	Activity (S37 [5]) [%]	Activity (S37 [6]) [%]	other results
NC1(C(=O)O)CCSCC1					Activity (S37 [1]): 31%; Activity (S37 [2]): 81%
CSCC[C@H](N)C(=O)O	11	68			
O=C(O)C1CCSCN1 (racemic)			90	85	
CCSCC[C@H](N)C(=O)O	11	63			
O=C(O)[C@@H]1CSCCN1	51	73			
NC(CCS)C(=O)O (racemic)			6	55	
CC1N[C@H](C(=O)O)CS1 (stereo partly specified)	70	72			
CC1(C)N[C@H](C(=O)O)CS1	45	68			
O=C(O)C1NCCS1 (racemic)			63	58	
O=C(O)[C@@H]1CSCN1	72	74			
N[C@@H](CSCCSC[C@H](N)C(=O)O)C(=O)O	52	70			
N[C@@H](CS)C(=O)O	16	51			
NC1CCSC1=O (stereo unspecified)			96	119	
